Assay results of several laboratories.
Compare with care: the assays were run in different laboratories.
FLT3 K663Q: Receptor-type tyrosine-protein kinase FLT3 (FLT3, Homo sapiens, UniProt P36888, K663Q)
FLT3 autoinhibited: Receptor-type tyrosine-protein kinase FLT3, autoinhibited (FLT3, Homo sapiens, UniProt P36888)
FLT3: Receptor-type tyrosine-protein kinase FLT3 (FLT3, Homo sapiens, UniProt P36888)
FLT3 ITD: Receptor-type tyrosine-protein kinase FLT3 (FLT3, Homo sapiens, UniProt P36888, ITD)
FLT3 D835V: Receptor-type tyrosine-protein kinase FLT3 (FLT3, Homo sapiens, UniProt P36888, D835V)
FLT3 N841I: Receptor-type tyrosine-protein kinase FLT3 (FLT3, Homo sapiens, UniProt P36888, N841I)
FLT3 R834Q: Receptor-type tyrosine-protein kinase FLT3 (FLT3, Homo sapiens, UniProt P36888, R834Q)
FLT3 D835Y: Receptor-type tyrosine-protein kinase FLT3 (FLT3, Homo sapiens, UniProt P36888, D835Y)

SMILES	target	test	setting	remaining binding [%]
CCC(=O)N[C@H]1CC[C@@H](C(=O)N(C)c2ccc(-c3nc4ccccc4o3)cc2)C1	FLT3 K663Q	cell-free assay, competition with immobilised ligand	1 µM	88
c1cncc(-c2cccc(Nc3nccc(NC4CCCCC4)n3)c2)c1	FLT3 autoinhibited	binding, competition with immobilised ligand	10 µM	3.6
CCS(=O)(=O)c1cc2cc(C[C@@](O)(CC(C)(C)c3ccc(F)cc3C(N)=O)C(F)(F)F)[nH]c2cn1	FLT3	cell-free assay, competition with immobilised ligand	1 µM	97
O=C(c1ccc(Nc2ncc(Cl)c(-c3ccc(Cl)s3)n2)cc1)N1CCC(N2CCCC2)CC1	FLT3 ITD	binding, competition with immobilised ligand	1 µM	0.35
CC1CCCN1c1nccc(-c2cnn3ncccc23)n1 (stereo not drawn)	FLT3 K663Q	binding	1 µM	100
CC1=C(C#N)C(c2ccc3c(c2)c(NC(=O)c2ccccc2C)nn3C)C(C#N)=C(C)N1	FLT3 K663Q	cell-free assay, competition with immobilised ligand	1 µM	100
O=C(c1ccc(Nc2nccc(-c3cc4ccccc4s3)n2)cc1)N1CCC(N2CCCC2)CC1	FLT3 ITD	binding, competition with immobilised ligand	1 µM	46
COc1cnc(Nc2cccc(S(N)(=O)=O)c2)nc1N1CCN(c2ccccc2)C(=O)C1	FLT3 D835V	binding, competition with immobilised ligand	1 µM	42
O=C(NCCCN1CCOCC1)c1ccc(Nc2ncc(Cl)c(-c3ccc(Cl)s3)n2)cc1	FLT3 N841I	binding, competition with immobilised ligand	1 µM	0.6
COc1ccc2c(O[C@@H]3C[C@H]4C(=O)N[C@]5(C(=O)O)CC5/C=C\CCCCC[C@H](NC(=O)OC5CCCC5)C(=O)N4C3)cc(-c3csc(NC(=O)C(C)C)n3)nc2c1C (stereo partly drawn)	FLT3 R834Q	cell-free assay, competition with immobilised ligand	1 µM	92
CNC(=O)[C@@H]1CC[C@@H](n2c(-c3ccc4cnccc4c3)nc3ccc(C(=O)NCc4cccc(C(N)=O)c4)cc32)C1	FLT3 D835V	binding, competition with immobilised ligand	1 µM	94
COc1ncc2cc3ccccc3nc2c1C#N	FLT3 autoinhibited	cell-free assay, competition with immobilised ligand	5 µM	100
COCCOc1nc(-c2ccc(Cl)nc2)nc2c1CN(C(=O)c1ncn3ccccc13)CC2	FLT3 D835V	cell-free assay, competition with immobilised ligand	0.1 µM	100
C[C@H]1CCN(c2nccc(-c3cnn4ncccc34)n2)C1	FLT3 R834Q	binding	1 µM	71
C=CC(=O)N1CCC(C(=O)NCC(=O)N2CCN(c3nc(-c4cnc(N)nc4C(F)F)nc(N4CCOCC4)n3)CC2)CC1	FLT3 K663Q	binding, competition with immobilised ligand	1 µM	100
Nc1ncc2c(n1)-c1c([nH]c3ccc(C#CC4CC4)cc13)CCCC2	FLT3 N841I	binding, competition with immobilised ligand	1 µM	89
CN1CCN(c2ccc(Nc3nccc(-c4cccc([N+](=O)[O-])c4)n3)cc2C(F)(F)F)CC1	FLT3 R834Q	binding	10 µM	3.7

SMILES	target	test	setting	remaining binding [%]
O=C(NCC1CCOCC1)c1n[nH]cc1NC(=O)c1c(F)cccc1F	FLT3 R834Q	binding, competition with immobilised ligand	1 µM	77
CCCCN(CCCC)C(=O)CN1C[C@@H](c2cc(OC)c3c(c2)OCO3)[C@H](C(=O)O)[C@H]1CC(C)(C)CCC	FLT3 D835Y	cell-free assay, competition with immobilised ligand	1 µM	75.2
C[C@@H](c1ccc(-n2cnc3c(N)ncnc32)cc1)N1CCc2nn(C)c(Cc3ccccc3)c2C1=O	FLT3	binding, competition with immobilised ligand	0.1 µM	100
CCN1CCN(Cc2ccc(C(=O)Nc3ccc(C)c(Oc4ccc5c(c4)CC(=O)N5)c3)cc2C(F)(F)F)CC1	FLT3 D835Y	binding, competition with immobilised ligand	1 µM	100
CN(C)c1nccc(-c2cnn3ncccc23)n1	FLT3 autoinhibited	binding	1 µM	100
CN1CCN(c2ccc(Nc3nccc(-c4ccccc4)n3)cc2C(F)(F)F)CC1	FLT3 R834Q	binding	10 µM	15
COc1cnc(Nc2cccc(S(N)(=O)=O)c2)nc1N1CCN(c2ccccc2)CC1	FLT3 D835Y	binding, competition with immobilised ligand	1 µM	61
O=C(c1ccc(Nc2ncc(Cl)c(-c3cc4ccccc4s3)n2)cc1)N1CCC(N2CCCC2)CC1	FLT3 autoinhibited	binding, competition with immobilised ligand	1 µM	27
COc1ccnn2ncc(-c3ccnc(N(C)C)n3)c12	FLT3 N841I	binding	1 µM	100
Cc1cc(-n2nc(Cc3cc(F)cc(C(F)(F)F)c3)nc2C)ccc1C(N)=O	FLT3	cell-free assay, competition with immobilised ligand	1 µM	100
O=C(NCCCN1CCOCC1)c1ccc(Nc2nccc(-c3cc4ccccc4s3)n2)cc1	FLT3 D835Y	binding, competition with immobilised ligand	1 µM	18
CCCOc1ccc([C@@H]2[C@@H](C(=O)O)[C@H](c3ccc4c(c3)OCO4)CN2CC(=O)Nc2c(CC)cccc2CC)cc1	FLT3 N841I	cell-free assay, competition with immobilised ligand	1 µM	88
Cc1cnn2ncc(-c3ccnc(N(C)C)n3)c2c1	Receptor-type tyrosine-protein kinase FLT3 (FLT3, Homo sapiens, UniProt P36888, D835H)	binding	1 µM	100
O=C(Nc1c[nH]nc1C(=O)NC1CCNCC1)c1cc(F)cc(F)c1	FLT3 N841I	binding, competition with immobilised ligand	1 µM	100
N[C@@H]1CCN(c2nccc(-c3cnn4ncccc34)n2)C1	FLT3 R834Q	binding	1 µM	100
Cc1cnc(Nc2ccc(C(=O)N3CCC(N4CCCC4)CC3)cc2)nc1-c1cc2ccccc2s1	FLT3 D835Y	binding, competition with immobilised ligand	1 µM	3.6
